Reference: ChEMBL document CHEMBL1152551, “Synthesis and pharmacological evaluation of novel 1- and 8-substituted-3-furfuryl xanthines as adenosine receptor antagonists” (Bioorg Med Chem, 2009)

How the values were obtained:
Adenosine receptor A2a = Adenosine receptor A2a (Homo sapiens, UniProt P29274); experiment: Displacement of [3H]ZM241385 from human adenosine A2A receptor expressed in HeLa cells at 1 uM by microplate beta scintillation counting; assay type: cell-based
Method in brief: (§1)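 Single concentration of 1 µM tested for displacement of specific radioligand binding, given as percentage displacement. Rat A1 in rat cortex membranes with [3H]DPCPX; human A2B in HEK-293 cells with [3H]DPCPX; human A2A in HeLa cells with [3H]ZM241385; human A3 in HeLa cells with [3H]NECA.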

[1] = molecular target: T1, Adenosine receptor A3 (Homo sapiens) (UniProt P0DMS8); experiment: Displacement of [3H]NECA from human recombinant adenosine A3 receptor expressed in HeLa cells at 1 uM; assay type: cell-based; method in brief: as §1
T1 sequence (whole entry): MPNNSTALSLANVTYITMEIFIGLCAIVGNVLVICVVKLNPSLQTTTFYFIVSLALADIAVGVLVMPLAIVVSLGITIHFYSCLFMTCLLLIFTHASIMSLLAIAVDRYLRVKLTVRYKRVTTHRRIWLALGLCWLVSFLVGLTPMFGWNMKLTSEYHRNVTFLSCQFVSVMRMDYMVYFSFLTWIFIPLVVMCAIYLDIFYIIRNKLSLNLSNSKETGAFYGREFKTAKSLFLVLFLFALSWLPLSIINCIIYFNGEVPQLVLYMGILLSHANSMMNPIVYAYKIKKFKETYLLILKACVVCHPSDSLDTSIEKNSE

[2] = molecular target: T2, Adenosine receptor A2b (Homo sapiens) (UniProt P29275); experiment: Displacement of [3H]DPCPX from human adenosine A2B receptor expressed in HEK293 cells at 1 uM; assay type: cell-based; method in brief: as §1
T2 sequence (whole entry): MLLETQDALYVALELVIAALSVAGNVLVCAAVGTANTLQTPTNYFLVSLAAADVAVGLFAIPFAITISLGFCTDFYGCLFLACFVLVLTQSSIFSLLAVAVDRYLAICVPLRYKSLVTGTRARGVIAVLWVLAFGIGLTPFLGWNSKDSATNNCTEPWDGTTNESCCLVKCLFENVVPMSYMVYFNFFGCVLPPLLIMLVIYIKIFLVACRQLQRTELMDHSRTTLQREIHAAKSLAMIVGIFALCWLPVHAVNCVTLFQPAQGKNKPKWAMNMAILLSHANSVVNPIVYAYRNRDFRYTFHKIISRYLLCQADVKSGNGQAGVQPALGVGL

[3] = molecular target: T3, Adenosine receptor A1 (Rattus norvegicus) (UniProt P25099); experiment: Displacement of [3H]DPCPX form adenosine A1 receptor in rat cortex membrane at 1 uM; assay type: cell membranes; method in brief: as §1
T3 sequence (whole entry): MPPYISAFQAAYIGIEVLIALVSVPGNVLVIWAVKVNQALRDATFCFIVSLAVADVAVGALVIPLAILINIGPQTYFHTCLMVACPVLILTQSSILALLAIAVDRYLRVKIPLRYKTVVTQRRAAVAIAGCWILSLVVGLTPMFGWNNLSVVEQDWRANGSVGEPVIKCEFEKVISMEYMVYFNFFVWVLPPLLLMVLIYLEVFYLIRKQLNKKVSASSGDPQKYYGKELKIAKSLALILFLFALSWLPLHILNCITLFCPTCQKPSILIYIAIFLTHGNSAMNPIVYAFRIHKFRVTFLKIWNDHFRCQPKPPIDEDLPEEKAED

Sequence of Adenosine receptor A2a (P29274 whole entry): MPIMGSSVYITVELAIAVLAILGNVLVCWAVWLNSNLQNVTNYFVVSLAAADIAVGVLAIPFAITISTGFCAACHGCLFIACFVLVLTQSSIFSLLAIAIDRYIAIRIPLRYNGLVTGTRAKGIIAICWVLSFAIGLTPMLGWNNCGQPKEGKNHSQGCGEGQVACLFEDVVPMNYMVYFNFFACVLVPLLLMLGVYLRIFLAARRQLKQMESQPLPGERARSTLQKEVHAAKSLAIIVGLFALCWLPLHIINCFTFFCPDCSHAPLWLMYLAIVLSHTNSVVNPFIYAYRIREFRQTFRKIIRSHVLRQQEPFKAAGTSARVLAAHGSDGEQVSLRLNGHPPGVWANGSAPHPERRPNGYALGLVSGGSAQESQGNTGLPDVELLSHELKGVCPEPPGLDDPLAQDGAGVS

- Activity (Adenosine receptor A2a): 10%
- Activity [1]: 11%
- Activity [2]: 17%
- Activity [3]: 21%
Compound: CCCCCn1c(=O)c2[nH]c(Cc3cccs3)nc2n(Cc2ccco2)c1=O
